Source: PubChem BioAssay
HKDC1 inh = inhibitors of human hexokinase HKDC1. inhibition, % at 20 µM. recombinant HKDC1, G6PDH/diaphorase resazurin coupled fluorescence. Q2TB90. hit rate 0.16% among 340,000;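 active = inhibition above about 35% when tested at 20 µM, limit read from the data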;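 also: plate controls were DMSO wells with enzyme for no effect and DMSO wells lacking enzyme for full effect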
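Incubation: 90 min at room temperature in dark / Material: recombinant HKDC1 (HK5) hexokinase enzyme, produced in-house / Quantity: enzyme 5 µg/mL final / Compound: one dose of 20 µM, 1% DMSO / Reagent: glucose and ATP substrates / Buffer or medium: Tris pH 8.0 buffer with MgCl2, Tween-20, BSA, BME / Technique: resorufin fluorescence at 613 nm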
IMP-1 inh = blocks Pseudomonas aeruginosa IMP-1 metallo-beta-lactamase | purified IMP-1, nitrocefin hydrolysis, epi-absorbance fluorescence | inhibition, % at 5.6 µM | hit rate 0.45% among 290,000 | AID 1556;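 active = inhibition above the mean plus 3 SD of all compounds in the same screening run, cut at about 4.5% in these data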;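 also: 0% = IMP-1 with DMSO and 100% = DMSO wells lacking enzyme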
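System: Purified recombinant IMP-1 metallo-beta-lactamase enzyme | Measured by: Fluorescence quenching readout, ex 480/em 530 nm | Replication: Singlicate | Incubation: 15 min preincubation plus 25 min reaction at 25 °C | Evaluation: Percent inhibition from optical density relative to buffer-blank wells | Benchmarks: DMSO with and without IMP-1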
VIM-2 inh = inhibitors of Pseudomonas aeruginosa VIM-2 metallo-beta-lactamase; AID 1527; hit rate 0.89% among 290,000; inhibition, % at 5.6 µM; purified VIM-2, nitrocefin hydrolysis, epi-absorbance fluorescence;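 active = inhibition above the mean of all tested compounds plus 3 SD, cutoff set per screening run, cut at about 7.5% in these data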;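 also: red hydrolysis product quenches plate fluorescence so inhibitors raise well fluorescence; 0% = enzyme with DMSO and 100% = DMSO without enzyme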
ATG4B inh = blocks human ATG4B protease cleavage of LC3 substrate. ATG4B cleavage of LC3-PLA2, NBD-HPC fluorescence, 1 h. hit rate 0.51% among 340,000. inhibition, % at 8.33 µM. Q9Y4P1. AID 504462; in the data active = inhibition above about 40%
Target sequence (Q9Y4P1 whole entry, looked up): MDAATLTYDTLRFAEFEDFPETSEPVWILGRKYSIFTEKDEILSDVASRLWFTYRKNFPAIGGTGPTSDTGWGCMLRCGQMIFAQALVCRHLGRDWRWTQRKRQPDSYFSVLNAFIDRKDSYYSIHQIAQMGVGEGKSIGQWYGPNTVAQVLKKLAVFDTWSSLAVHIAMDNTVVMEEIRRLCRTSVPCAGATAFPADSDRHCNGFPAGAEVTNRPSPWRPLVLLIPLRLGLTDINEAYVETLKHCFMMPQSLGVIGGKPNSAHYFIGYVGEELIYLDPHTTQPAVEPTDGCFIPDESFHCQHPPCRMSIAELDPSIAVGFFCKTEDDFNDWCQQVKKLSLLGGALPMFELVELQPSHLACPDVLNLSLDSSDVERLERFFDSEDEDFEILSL
PvdQ inh = blocks Pseudomonas aeruginosa PvdQ acylase activity | purified PvdQ acylase, fluorescence plate reader | inhibition, % at 10 µM | hit rate 0.063% among 340,000 | AID 488965; in the data active = inhibition above about 30%, passing the limit was not always enough;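 also: 0% = vehicle neutral wells and 100% = reference inhibitor wells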
beta cell repl = MIN6 beta-cell proliferation induction | hit rate 0.29% among 330,000 | proliferation, % at 10 µM | MIN6 cells proliferation, ATPlite luminescence, 48 h; cells starved in 0.2% serum; 100% = growth in 10% serum | AID 2380;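 active = compounds whose signal lies at least 3.5 SD above the mean of all wells on their plate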;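 also: 0% = DMSO-treated cells in low-serum medium and 100% = 10% serum control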
ATG4B conf = confirmation of human ATG4B inhibitors. shares compounds with ATG4B inh. ATG4B protease fluorescent substrate cleavage assay. inhibition, % at 8.33 µM. hit rate 92% among 320; in the data active = inhibition above about 39%
PLA2 ctr = counter-screen for ATG4B inhibitors: human phospholipase A2 | shares compounds with ATG4B inh | purified PLA2, NBD-C6-HPC fluorescence, 45 min | inhibition, % at 8.33 µM | hit rate 66% among 1,600 | AID 588402; in the data active = inhibition above about 50%
Target sequence (P04054 whole entry, looked up): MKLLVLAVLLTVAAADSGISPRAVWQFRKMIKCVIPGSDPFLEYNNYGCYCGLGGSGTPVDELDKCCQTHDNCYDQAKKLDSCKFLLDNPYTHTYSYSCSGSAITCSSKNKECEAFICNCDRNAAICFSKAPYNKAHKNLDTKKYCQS
Starred values were filed as active, the others as inactive; . = no result shown. A selection: hits, their analogues and other compounds. The true share with any hit is near 2%.

SMILES | HKDC1 inh | IMP-1 inh | VIM-2 inh | ATG4B inh | PvdQ inh | beta cell repl | PLA2 ctr | others
O=C1C2C3C=CC(C3)C2C(=O)N1/N=C/c1cn(Cc2ccccc2)c2ccccc12 (stereo not drawn) | 4 | -1 | 0 | 48* | -15 | -2 | 57*
COc1ccc(-c2ccc(SCC(=O)NC3CCCCC3)nn2)cc1OC | -1 | -2 | -1 | -2 | 8 | -2 | .
O=c1[nH]c(CSc2nc(-c3ccc(F)cc3)cs2)nc2ccccc12 | -5 | -1 | -1 | 1 | -10 | -1 | .
COc1ccc(N(CCCN2C(=O)c3cccc4cccc(c34)C2=O)C(=O)c2ccncc2)cc1 | 14 | -4 | 4 | -8 | -3 | -1 | .
CCOC(=O)C1CCN(S(=O)(=O)c2c(C)n[nH]c2C)CC1 | -3 | -4 | -2 | -3 | -8 | 2 | .
NC(=O)CSc1nc2ccc([N+](=O)[O-])cc2[nH]1 | -2 | -2 | -3 | 42* | -14 | 0 | 40 | ATG4B conf=69*
O=C(CSc1nnc(COc2ccc(Cl)cc2)n1Cc1ccco1)c1ccccc1F | 1 | -3 | -1 | 44* | -6 | -4 | 34 | ATG4B conf=57*
NS(=O)(=O)c1ccc(F)c(C(=O)O)c1 | -7 | -4 | 0 | -4 | -9 | 2 | .
CCCCN1C2CCCC1CC(NC(=O)C1CCCCC1)C2 (stereo not drawn) | -3 | -5 | -1 | -7 | -7 | 2 | .
Cn1nnnc1SC1CC(=O)N(c2ccccc2)C1=O (stereo not drawn) | -8 | -2 | 2 | -9 | -15 | -6 | .
Cc1ccc(-c2csc(=Nc3cccnc3)n2CCCN2CCCC2=O)cc1C | -7 | -1 | 1 | 3 | 6 | 0 | .
Cc1ccccc1Oc1cc(NC(=O)CCCn2nc(C)c([N+](=O)[O-])c2C)cc([N+](=O)[O-])c1 | 0 | -2 | -3 | 66* | 9 | -6 | 63*
CCCCn1nc2cc(C(=O)NC3CCCc4ccccc43)ccc2c1OCC (stereo not drawn) | -6 | -3 | -2 | 12 | -17 | -2 | .
CC(Oc1ccc(Cl)cc1Cl)c1ccn[nH]1 (stereo not drawn) | -9 | -3 | -1 | 4 | -13 | -1 | .
CCOC(=O)c1cccc(NC(=O)Cn2c(CC(=O)N3CCCC3)nc3ccccc32)c1 | . | -5 | -3 | . | . | -1 | .
COC(=O)c1sc(SC)c(S(=O)(=O)C(C)C)c1N/N=C(\C#N)C(=O)c1ccccc1 | 2 | -2 | -1 | -14 | 4 | -3 | .
CCSc1nc(C)nc2sc(C)c(C)c12 | 1 | -2 | -2 | 16 | -14 | -1 | .
O=C(CN1C(=O)c2ccccc2C1=O)NCCc1c[nH]c2ccc(Cl)cc12 | 15 | -3 | -1 | -5 | -6 | -1 | .
Cc1ccc(NC(=O)c2cc(NC(=O)CCC(=O)O)ccc2N2CCCCC2)cc1 | -5 | -2 | -2 | 46* | -11 | -4 | 49
Cc1oc2c(C)c3oc(=O)c(CCC(=O)N4C[C@H]5C[C@@H](C4)c4cccc(=O)n4C5)c(C)c3cc2c1C | 7 | -4 | 3 | -25 | -17 | 1 | .
Cc1ccc2ncnc(NCCCN3CCOCC3)c2c1 | -2 | -6 | -2 | 1 | -8 | -1 | .
CCOC(=O)c1ccccc1NC(=O)Cc1c(C(=O)O)n(C)c2ccccc12 | -1 | -3 | 0 | 7 | -13 | 0 | .
NC(=O)C1CCN(C(=S)c2ccc(-c3ccc(Br)cc3)o2)CC1 | 13 | -3 | 1 | 51* | -10 | -1 | 41
O=c1cc(O)c2sc3nc(C(F)(F)F)c4c(c3c2[nH]1)CCCCC4 | -1 | -2 | 1 | 45* | 6 | -4 | 41 | ATG4B conf=59*
NC(=O)COC(=O)c1ccccc1Oc1ccccc1 | 14 | -3 | -2 | 30 | -4 | -3 | .
SMILES | HKDC1 inh | IMP-1 inh | VIM-2 inh | ATG4B inh | PvdQ inh | beta cell repl | PLA2 ctr | others
COc1c(C=O)cc2c3c1CCCN3CCC2 | -3 | -2 | -1 | -3 | -1 | 0 | .
COCCn1c(SCc2cc(C(C)=O)ccc2OC)nc2cc(Cl)ccc2c1=O | -12 | 0 | 0 | 63* | -12 | 0 | 63*
O=C(O)c1cccc(CSc2nc(-c3ccc(Cl)cc3)cc(C(F)(F)F)n2)c1 | 0 | -1 | 3 | 52* | -9 | -5 | 45 | ATG4B conf=62*
Cc1ccccc1NC(=O)NC1(C(=O)N2CCC(O)CC2)CCCCC1 | 1 | -2 | -2 | 3 | -6 | 0 | .
O=C(Nc1scc(-c2ccccc2)c1C(=O)O)c1ccccc1F | -2 | -1 | -1 | 29 | 4 | -3 | .
CCOC(=O)C1=C(c2ccccc2)NC(N)=NC1c1ccc(OCc2ccc(C(=O)OC)cc2)cc1 (stereo not drawn) | -4 | -3 | -2 | 46* | -9 | -6 | 53*
COc1ccc(NC(=O)CC(C)c2ccccc2)c([N+](=O)[O-])c1 (stereo not drawn) | 8 | -1 | -2 | 42* | -4 | 2 | 1
COCCN(C(=S)Nc1ccc(C(C)C)cc1)C(C)c1cccs1 (stereo not drawn) | 24 | 0 | -3 | 10 | -10 | -4 | .
Cc1nn(CCCC(=O)Nc2cc(Oc3ccc(F)cc3)cc([N+](=O)[O-])c2)c(C)c1[N+](=O)[O-] | 10 | -2 | -5 | 56* | -7 | -3 | 60*
O=C1/C(=C\c2cccc(O)c2O)SC(=S)N1Cc1ccccc1 | 9 | 2 | -1 | 74* | -13 | -4 | 89*
CC(NC(=O)COc1ccccc1-c1ccccc1)c1ccccc1 (stereo not drawn) | 0 | -4 | -2 | 42* | -6 | -4 | 52*
Cc1c(Cc2ccccc2)c(=O)oc2c(C)c(OCC(=O)N3CCC(C(=O)O)CC3)ccc12 | 1 | -3 | 0 | -7 | -6 | 0 | .
Cc1ccccc1N=C1NC(=O)/C(=C/c2cccn2-c2cccc(C(=O)O)c2)S1 | 14 | -4 | -2 | 43* | -15 | -3 | 5 | ATG4B conf=59*
N#Cc1sc(C(N)=O)c(-c2ccccc2)c1-c1ccccc1 | -1 | -2 | -2 | 68* | -1 | -2 | 66*
COc1ccccc1OCC(=O)NCCCn1ccnc1 | -9 | 1 | -4 | -9 | -4 | 0 | .
